Source: ChEMBL document CHEMBL1158444 (J Med Chem, 2009)
Calls of active or inactive are those of the source. No cut-off for these calls is given here.

Key:
[1] = molecular target: T1, Metabotropic glutamate receptor 4 (Homo sapiens, UniProt Q14833); test: Activity at human mGluR4 receptor expressed in CHO cells assessed as effect on calcium mobilization relative to glutamate; format: functional, cell-based
[2] = Metabolic stability in human liver microsomes after 1 hr; format: ADME, Microsome; conditions: read-out: Stability
[3] = Metabolic stability in rat liver microsomes after 1 hr; format: ADME, Microsome; conditions: read-out: Stability
Plasma [4] = test: Fraction unbound in human plasma by at […]; format: ADME, cell-free
[5] = molecular target: Metabotropic glutamate receptor 4 (Rattus norvegicus) (UniProt P31423); test: Activity at rat mGluR4 receptor expressed in HEK293 cells assessed as effect on thallium flux relative to glutamate; format: cell-based
Plasma [6] = test: Fraction unbound in rat plasma by at […]; format: ADME, cell-free
[7] = molecular target: T1, Metabotropic glutamate receptor 4; test: Activity at human mGluR4 receptor expressed in CHO cells assessed as effect on calcium mobilization; format: functional, cell-based
[8] = molecular target: T1, Metabotropic glutamate receptor 4; test: Activity at human mGluR4 expressed in CHO cells coexpressing Gqi5 protein assessed as fold shifting of glutamate-induced response to left at 30 uM; format: cell-based
[9] = molecular target: Metabotropic glutamate receptor 4 (Rattus norvegicus) (UniProt P31423); test: Activity at rat mGluR4 expressed in HEK293 cells coexpressing Gqi5 protein assessed as fold shifting of glutamate-induced response to left at 30 uM; format: cell-based
[10] = molecular target: Metabotropic glutamate receptor 4 (Rattus norvegicus, UniProt P31423); test: Activity at rat mGluR4 receptor expressed in HEK293 cells assessed as effect on thallium flux
[11] = molecular target: Metabotropic glutamate receptor 7 (Homo sapiens) (UniProt Q14831); test: Activity at human mGluR7
Metabotropic glutamate receptor 7 (Homo sapiens), sequence (Q14831 whole entry): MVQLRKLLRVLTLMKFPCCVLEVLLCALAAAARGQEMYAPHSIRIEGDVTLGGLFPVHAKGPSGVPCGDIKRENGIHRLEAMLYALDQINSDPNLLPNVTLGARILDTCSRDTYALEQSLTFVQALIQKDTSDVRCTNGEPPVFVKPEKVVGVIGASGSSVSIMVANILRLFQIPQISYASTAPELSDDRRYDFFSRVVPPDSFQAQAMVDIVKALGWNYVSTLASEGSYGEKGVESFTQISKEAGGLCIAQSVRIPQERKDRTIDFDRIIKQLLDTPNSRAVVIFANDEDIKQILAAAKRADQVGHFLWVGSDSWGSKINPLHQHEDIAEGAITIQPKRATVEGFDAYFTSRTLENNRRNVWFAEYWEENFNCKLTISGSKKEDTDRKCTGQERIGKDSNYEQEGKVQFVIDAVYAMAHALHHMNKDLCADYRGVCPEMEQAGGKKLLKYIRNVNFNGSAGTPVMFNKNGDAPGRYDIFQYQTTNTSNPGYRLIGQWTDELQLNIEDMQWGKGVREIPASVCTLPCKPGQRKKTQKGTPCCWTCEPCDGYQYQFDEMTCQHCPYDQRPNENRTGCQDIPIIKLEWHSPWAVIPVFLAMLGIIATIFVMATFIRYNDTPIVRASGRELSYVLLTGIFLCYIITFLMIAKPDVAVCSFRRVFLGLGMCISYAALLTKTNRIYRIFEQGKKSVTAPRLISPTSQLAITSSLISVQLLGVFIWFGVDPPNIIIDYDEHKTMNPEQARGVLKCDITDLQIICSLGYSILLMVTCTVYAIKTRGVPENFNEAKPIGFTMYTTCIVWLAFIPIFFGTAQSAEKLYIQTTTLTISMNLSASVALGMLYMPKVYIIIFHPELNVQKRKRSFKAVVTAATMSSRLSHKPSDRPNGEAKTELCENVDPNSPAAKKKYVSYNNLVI

[12] = molecular target: Metabotropic glutamate receptor 1 (Homo sapiens) (UniProt Q13255); test: Activity at human mGluR1
Metabotropic glutamate receptor 1 (Homo sapiens), sequence (Q13255 19-1194 limits assumed): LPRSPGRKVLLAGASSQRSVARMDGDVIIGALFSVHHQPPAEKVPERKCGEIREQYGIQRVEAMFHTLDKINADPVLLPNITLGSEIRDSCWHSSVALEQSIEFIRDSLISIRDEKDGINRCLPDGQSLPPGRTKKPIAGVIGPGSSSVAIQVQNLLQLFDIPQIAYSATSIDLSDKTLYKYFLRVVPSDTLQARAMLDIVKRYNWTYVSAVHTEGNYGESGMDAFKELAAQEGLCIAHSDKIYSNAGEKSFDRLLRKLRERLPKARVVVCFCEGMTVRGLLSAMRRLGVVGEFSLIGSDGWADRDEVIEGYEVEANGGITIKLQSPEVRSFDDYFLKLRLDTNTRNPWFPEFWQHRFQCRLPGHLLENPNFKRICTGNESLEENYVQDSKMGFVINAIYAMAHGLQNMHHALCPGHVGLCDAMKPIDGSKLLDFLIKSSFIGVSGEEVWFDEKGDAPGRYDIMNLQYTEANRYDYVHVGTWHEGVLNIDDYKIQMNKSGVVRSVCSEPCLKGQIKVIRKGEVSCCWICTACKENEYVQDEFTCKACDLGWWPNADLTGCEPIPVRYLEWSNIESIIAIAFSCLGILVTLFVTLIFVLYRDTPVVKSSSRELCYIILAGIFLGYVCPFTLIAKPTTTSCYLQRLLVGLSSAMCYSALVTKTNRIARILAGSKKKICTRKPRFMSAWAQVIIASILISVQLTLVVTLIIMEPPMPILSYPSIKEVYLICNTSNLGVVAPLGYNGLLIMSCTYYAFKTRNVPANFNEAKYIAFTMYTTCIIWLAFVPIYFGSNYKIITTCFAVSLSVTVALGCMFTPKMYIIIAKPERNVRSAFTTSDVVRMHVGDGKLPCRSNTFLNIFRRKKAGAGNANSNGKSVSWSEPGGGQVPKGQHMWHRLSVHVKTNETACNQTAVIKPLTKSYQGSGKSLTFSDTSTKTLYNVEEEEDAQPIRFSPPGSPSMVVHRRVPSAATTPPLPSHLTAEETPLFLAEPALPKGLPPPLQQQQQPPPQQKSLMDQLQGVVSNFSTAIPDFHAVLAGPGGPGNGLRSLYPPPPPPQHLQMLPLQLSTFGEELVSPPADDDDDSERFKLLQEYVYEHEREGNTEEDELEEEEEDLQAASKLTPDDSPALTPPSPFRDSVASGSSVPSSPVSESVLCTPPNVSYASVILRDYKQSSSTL

[13] = molecular target: Metabotropic glutamate receptor 2 (Homo sapiens) (UniProt Q14416); test: Activity at human mGluR2
Metabotropic glutamate receptor 2 (Homo sapiens), sequence (Q14416 19-872 limits assumed): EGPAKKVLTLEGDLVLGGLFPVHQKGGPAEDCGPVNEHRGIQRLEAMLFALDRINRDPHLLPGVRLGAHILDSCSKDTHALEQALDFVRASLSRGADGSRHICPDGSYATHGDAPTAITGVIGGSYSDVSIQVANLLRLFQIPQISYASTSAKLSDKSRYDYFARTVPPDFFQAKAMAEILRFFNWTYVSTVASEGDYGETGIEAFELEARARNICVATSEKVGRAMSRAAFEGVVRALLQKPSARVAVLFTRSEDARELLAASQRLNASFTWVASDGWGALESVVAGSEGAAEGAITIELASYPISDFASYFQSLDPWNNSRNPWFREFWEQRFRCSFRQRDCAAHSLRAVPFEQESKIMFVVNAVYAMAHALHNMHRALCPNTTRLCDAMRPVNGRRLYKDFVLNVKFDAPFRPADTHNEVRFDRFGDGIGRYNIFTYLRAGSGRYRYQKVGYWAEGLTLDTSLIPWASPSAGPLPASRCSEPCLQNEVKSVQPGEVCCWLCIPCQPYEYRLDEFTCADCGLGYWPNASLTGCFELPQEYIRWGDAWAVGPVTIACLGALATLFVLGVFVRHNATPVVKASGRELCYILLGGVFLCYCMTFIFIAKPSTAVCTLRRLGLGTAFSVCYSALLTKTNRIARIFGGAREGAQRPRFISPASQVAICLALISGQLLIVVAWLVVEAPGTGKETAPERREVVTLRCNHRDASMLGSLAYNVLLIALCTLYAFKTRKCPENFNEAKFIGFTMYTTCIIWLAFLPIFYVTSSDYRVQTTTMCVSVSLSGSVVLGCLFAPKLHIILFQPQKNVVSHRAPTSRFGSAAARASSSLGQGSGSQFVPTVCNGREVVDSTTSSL

[14] = molecular target: Metabotropic glutamate receptor 3 (Homo sapiens) (UniProt Q14832); test: Activity at human mGluR3
[15] = molecular target: Metabotropic glutamate receptor 5 (Homo sapiens) (UniProt P41594); test: Activity at human mGluR5
Metabotropic glutamate receptor 5 (Homo sapiens), sequence (P41594 21-1212 limits assumed): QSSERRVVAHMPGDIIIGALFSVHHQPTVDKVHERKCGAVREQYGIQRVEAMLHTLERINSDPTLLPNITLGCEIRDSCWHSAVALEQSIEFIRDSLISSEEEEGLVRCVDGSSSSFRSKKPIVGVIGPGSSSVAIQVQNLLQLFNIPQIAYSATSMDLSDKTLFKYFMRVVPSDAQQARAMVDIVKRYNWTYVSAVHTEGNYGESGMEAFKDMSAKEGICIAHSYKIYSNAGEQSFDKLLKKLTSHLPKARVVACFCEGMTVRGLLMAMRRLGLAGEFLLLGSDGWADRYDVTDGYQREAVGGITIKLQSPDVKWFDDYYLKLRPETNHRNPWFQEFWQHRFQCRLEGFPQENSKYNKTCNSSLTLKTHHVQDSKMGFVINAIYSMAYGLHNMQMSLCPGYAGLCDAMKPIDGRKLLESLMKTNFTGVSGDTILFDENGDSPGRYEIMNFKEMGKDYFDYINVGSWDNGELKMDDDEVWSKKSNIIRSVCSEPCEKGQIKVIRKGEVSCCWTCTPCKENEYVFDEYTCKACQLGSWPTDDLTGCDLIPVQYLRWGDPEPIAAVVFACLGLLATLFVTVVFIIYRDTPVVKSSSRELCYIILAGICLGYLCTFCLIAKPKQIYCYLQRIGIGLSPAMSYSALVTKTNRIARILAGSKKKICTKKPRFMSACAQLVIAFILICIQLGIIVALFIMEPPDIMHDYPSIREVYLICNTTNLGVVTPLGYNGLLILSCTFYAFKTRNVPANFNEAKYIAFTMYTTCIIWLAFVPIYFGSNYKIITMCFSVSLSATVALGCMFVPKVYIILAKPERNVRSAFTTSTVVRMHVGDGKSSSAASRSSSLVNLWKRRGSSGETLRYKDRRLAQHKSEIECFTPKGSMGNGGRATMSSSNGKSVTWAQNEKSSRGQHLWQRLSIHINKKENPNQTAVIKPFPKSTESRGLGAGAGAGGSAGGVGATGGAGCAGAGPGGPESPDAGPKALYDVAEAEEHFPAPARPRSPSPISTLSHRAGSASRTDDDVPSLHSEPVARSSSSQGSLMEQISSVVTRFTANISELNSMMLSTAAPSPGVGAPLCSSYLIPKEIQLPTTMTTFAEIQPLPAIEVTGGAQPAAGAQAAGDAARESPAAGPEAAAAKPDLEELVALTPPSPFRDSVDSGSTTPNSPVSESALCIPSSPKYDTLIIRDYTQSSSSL

[16] = molecular target: Metabotropic glutamate receptor 8 (Homo sapiens) (UniProt O00222); test: Activity at human mGluR8 assessed as fold shifting of glutamate-induced response to left
Plasma [17] = test: Half life in Sprague-Dawley rat plasma at 10 mg/kg, ip; format: ADME, organism-based; set-up: dose 10 mg/kg, route intraperitoneal; conditions: in vivo
Summary of the method: (§1)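 Rats dosed intraperitoneally at 10mg/kg with the hydrochloride salt, given as an aqueous microsuspension containing 10% tween 80. Compound levels in brain and plasma were measured at 0.5, 1 and 8 h after administration.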

[18] = Cmax in Sprague-Dawley rat brain at 10 mg/kg, ip; format: ADME, organism-based; set-up: dose 10 mg/kg, route intraperitoneal; summary of the method: as §1
Plasma [19] = test: Cmax in Sprague-Dawley rat plasma at 10 mg/kg, ip; format: ADME, organism-based; set-up: dose 10 mg/kg, route intraperitoneal; conditions: in vivo
[20] = AUC in Sprague-Dawley rat brain at 10 mg/kg, ip; format: ADME, organism-based; set-up: dose 10 mg/kg, route intraperitoneal; summary of the method: as §1
Plasma [21] = test: AUC in Sprague-Dawley rat plasma at 10 mg/kg, ip; format: ADME, organism-based; set-up: dose 10 mg/kg, route intraperitoneal; conditions: in vivo
[22] = Apparent oral clearance in Sprague-Dawley rat at 10 mg/kg, ip; format: ADME, organism-based; set-up: dose 10 mg/kg; conditions: in vivo; summary of the method: as §1
Brain = test: Half life in Sprague-Dawley rat brain at 10 mg/kg, ip; format: ADME, organism-based; set-up: dose 10 mg/kg, route intraperitoneal; conditions: in vivo; summary of the method: as §1

T1 sequence (Q14833 whole entry): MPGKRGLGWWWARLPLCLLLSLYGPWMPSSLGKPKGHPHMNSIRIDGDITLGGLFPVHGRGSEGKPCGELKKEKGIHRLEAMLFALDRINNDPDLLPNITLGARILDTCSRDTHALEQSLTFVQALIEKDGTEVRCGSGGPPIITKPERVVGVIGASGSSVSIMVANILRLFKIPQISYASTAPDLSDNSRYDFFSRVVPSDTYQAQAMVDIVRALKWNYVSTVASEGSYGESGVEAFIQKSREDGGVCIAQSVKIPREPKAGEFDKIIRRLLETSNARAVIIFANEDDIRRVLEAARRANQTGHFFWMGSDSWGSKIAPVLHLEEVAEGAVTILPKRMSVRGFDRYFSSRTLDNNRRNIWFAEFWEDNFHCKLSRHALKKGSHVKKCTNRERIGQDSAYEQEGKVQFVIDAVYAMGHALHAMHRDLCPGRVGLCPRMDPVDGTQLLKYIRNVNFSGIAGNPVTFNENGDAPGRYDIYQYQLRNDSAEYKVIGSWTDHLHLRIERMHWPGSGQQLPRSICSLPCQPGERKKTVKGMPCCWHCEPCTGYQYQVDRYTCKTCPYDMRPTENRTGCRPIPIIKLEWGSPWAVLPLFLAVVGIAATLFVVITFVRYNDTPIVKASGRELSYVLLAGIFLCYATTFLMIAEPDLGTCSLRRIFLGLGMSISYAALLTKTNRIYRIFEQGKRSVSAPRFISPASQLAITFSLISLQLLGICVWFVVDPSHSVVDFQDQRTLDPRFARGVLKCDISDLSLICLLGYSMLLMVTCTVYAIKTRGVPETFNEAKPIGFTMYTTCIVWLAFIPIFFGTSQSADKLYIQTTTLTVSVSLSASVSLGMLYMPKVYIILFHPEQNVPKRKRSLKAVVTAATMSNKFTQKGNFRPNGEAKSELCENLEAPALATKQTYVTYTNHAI

Row | SMILES | Emax [1] [%] | Emax [5] [%] | EC50 [7] [µM] | EC50 [10] [nM] | other results
1 | O=C(Nc1cccc(OC(F)(F)F)c1)c1ccccn1 | 132 | 75 |  |  | remaining at 1 h [2]: 22%; remaining at 1 h [3]: 20%; Fu (Plasma [4]): 0.8%; Fu (Plasma [6]): 1.6%
2 | O=C(Nc1ccc(Cl)c(Cl)c1)c1ccc(Br)o1 | 62 |  | 4.1 |  | 
3 | O=C(Nc1ccc(Cl)c(Cl)c1)c1ccno1 |  |  | > 10 |  | 
4 | O=C(Nc1ccc(Cl)c(C(F)(F)F)c1)c1ccccn1 | 47 | 41 | 2.1 | 1700 | fold change (FC) [8]: 1.8; fold change (FC) [9]: 2.1
5 | O=C(Nc1cccc(Cl)c1)c1ccco1 |  |  | > 5 |  | fold change (FC) [8]: 5
6 | COc1nc(NC(=O)c2ccccn2)ccc1Cl | 95 |  | > 5 |  | 
7 | N#Cc1ccc(NC(=O)c2ccccn2)cc1C(F)(F)F |  |  | > 10 | > 10000 | 
8 | O=C(Nc1ccc(Cl)c(Cl)c1)c1cnccn1 |  |  | > 10 |  | 
9 | COc1cc(NC(=O)c2ccccn2)ccc1F | 207 | 107 | 0.78 | 370 | Activity [11]: inactive; Activity [12]: inactive; fold change (FC) [8]: 17.5; remaining at 1 h [2]: 3%; Activity [13]: inactive; remaining at 1 h [3]: 6.3%; Fu (Plasma [4]): 5.1%; Activity [14]: inactive; fold change (FC) [9]: 26.7; Activity [15]: inactive; Fu (Plasma [6]): 6.5%; Activity [16]: inactive
10 | O=C(Nc1ccc2c(c1)OCO2)c1ccccn1 | 90 | 50 | > 10 | 500 | 
11 | Cn1cccc1C(=O)Nc1ccc(Cl)c(Cl)c1 |  |  | > 10 |  | 
12 | O=C(Nc1ccc(Cl)c(Cl)c1)c1cc2ccccc2o1 |  |  | > 10 |  | 
13 | O=C(Nc1cccc(C(F)(F)F)c1)c1ccccn1 | 150 | 81 |  |  | remaining at 1 h [2]: 26%; remaining at 1 h [3]: 19%; Fu (Plasma [4]): 1.3%; Fu (Plasma [6]): 2.9%
14 | O=C(Nc1ccc(Cl)c(Cl)c1)C1CCCCC1 |  |  | > 10 |  | 
15 | O=C(Nc1ccc(Cl)c(Cl)c1)c1ccccc1 |  |  | > 10 |  | 
16 | COc1cc(NC(=O)c2ccccn2)ncn1 |  |  | > 10 | > 10000 | 

Row | SMILES | Emax [1] [%] | Emax [5] [%] | EC50 [7] [µM] | EC50 [10] [nM] | other results
17 | O=C(Nc1cccc(Cl)c1)c1ccccn1 | 227 | 124 | 1.1 | 290 | fold change (FC) [8]: 18.1; fold change (FC) [9]: 31.4
18 | COc1ccc(NC(=O)c2ccccn2)cc1OC | 164 | 102 | > 5 | 2400 | 
19 | O=C(Nc1cccc(OC(F)F)c1)c1ccccn1 | 235 | 113 |  |  | Activity [11]: inactive; Activity [12]: inactive; remaining at 1 h [2]: 2.4%; Activity [13]: inactive; t1/2 (Plasma [17]): 0.26 h; remaining at 1 h [3]: 1.4%; Cmax [18]: 1680 ng/mL; Fu (Plasma [4]): 4%; Cmax (Plasma [19]): 188 ng/mL; Activity [14]: inactive; AUC [20]: 976 ng·h/mL; AUC (Plasma [21]): 99 ng·h/mL; Activity [15]: > 10 µM; Fu (Plasma [6]): 5.8%; CL/F [22]: 1420 mL/min/kg; t1/2 (Brain): 23.4 min
20 | COc1cc(NC(=O)c2ccccn2)ccc1Cl | 182 | 109 |  |  | Activity [11]: inactive; Activity [12]: inactive; fold change (FC) [8]: 28.1; remaining at 1 h [2]: 5.3%; Activity [13]: inactive; t1/2 (Plasma [17]): 1.9 h; remaining at 1 h [3]: 1.8%; Cmax [18]: 1580 ng/mL; Fu (Plasma [4]): 2.2%; Cmax (Plasma [19]): 154 ng/mL; Activity [14]: inactive; fold change (FC) [9]: 35.3; AUC [20]: 705 ng·h/mL; AUC (Plasma [21]): 173 ng·h/mL; Activity [15]: 5.1 µM; Fu (Plasma [6]): 2.4%; fold change (FC) [16]: 2.7; CL/F [22]: 894 mL/min/kg; t1/2 (Brain): 9 min
21 | O=C(Nc1cccc(C(F)(F)F)n1)c1ccccn1 |  |  | > 10 | > 10000 | 
22 | O=C(Nc1ccc(Cl)c(Cl)c1)c1ccco1 | 135 |  | > 5 |  | 
23 | O=C(Nc1ccc(Cl)c(Cl)c1)c1ccc(-c2ccccc2)o1 |  |  | > 10 |  | 
24 | COc1ccc(NC(=O)c2ccccn2)cc1Cl | 161 | 108 | 1.1 | 740 | fold change (FC) [8]: 7.2; fold change (FC) [9]: 12
25 | O=C(Nc1ccc(Cl)c(Cl)c1)c1ccccn1 | 80 |  | 1.4 |  | 
26 | Cc1cc(NC(=O)c2ccco2)ccc1Br |  |  | > 5 |  | fold change (FC) [8]: 4.3
27 | O=C(Nc1ccc(Cl)c(Cl)c1)c1ccncn1 | 83 |  | 2.8 |  | 
28 | O=C(Nc1ccc(Cl)c(Cl)c1)c1ccsc1 |  |  | > 10 |  | 
29 | O=C(Nc1ccccc1)[C@]12C[C@H]1/C(=N\O)c1ccccc1O2 | 251 | 88 |  | 2030 | fold change (FC) [9]: 8.8
30 | O=C(Nc1ccc(F)c(C(F)(F)F)c1)c1ccccn1 | 54 | 42 | 1.5 | 1000 | fold change (FC) [8]: 2.1; fold change (FC) [9]: 2.7
31 | COc1cc(NC(=O)c2ccccn2)ccc1C | 178 | 121 | 0.56 | 210 | fold change (FC) [8]: 16.8; fold change (FC) [9]: 35.3
